Measurements reported in ChEMBL document CHEMBL4765238, “Structure-Based Discovery and Optimization of Benzo[ d]isoxazole Derivatives as Potent and Selective BET Inhibitors for Potential Treatment of Castration-Resistant Prostate Cancer (CRPC)” (J Med Chem, 2018).
Active and inactive are the calls of the source. The rule behind the calls is not given here.

What was measured:
CWR22R [1] = assay: Inhibition of colony formation in human 22Rv1 cells incubated for 14 days by crystal violet staining based assay; format: functional, cell-based; conditions: dose 0.5-2 µM, time 14.0 day
Summary of the method: (§1)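 22Rv1 cells cultured with vehicle (DMSO) or compound at 0.5, 1.0 or 2.0 µM for 14 days, then stained and colonies assessed.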

[2] = Toxicity in CB17/IcrHSD-Prkdc-SCID mouse xenografted with human LNCaP C4-2B cells assessed as effect on animal behaviour at 50 mg/kg, ip administered 5 times per week for 25 days; format: organism-based; conditions: in vivo, 600 h, time 25 day
Summary of the method: (§2)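 C4-2B xenograft mice randomized once tumors reached about 100 mm3. Vehicle or compound given i.p. at 50 mg/kg, five times per week, over a 25-day treatment period. Tolerability judged from body weight, tracked across treatment days, and from general behaviour.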

CWR22R [3] = assay: Inhibition of colony formation in human 22Rv1 cells at 0.5 uM incubated for 14 days by crystal violet staining based assay; format: functional, cell-based; conditions: time 14.0 day; summary of the method: as §1
HFL1 = assay: Cytotoxicity against human HFL1 cells assessed as reduction in cell viability incubated for 72 hrs by cell-titer glo assay; format: cell-based; conditions: HFL1, 72 h
LNCaP [4] = assay: Inhibition of BET bromodomain in human LNCaP cells assessed as suppression of PSA mRNA expression at 5 uM incubated for 48 hrs by SYBR green dye based qRT-PCR analysis; format: cell-based
Summary of the method: (§3)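 LNCaP or VCaP cells exposed to vehicle (DMSO) or compound at 5 µM for 48 h; mRNA levels measured by qRT-PCR; mean ± s.e.m., n = 3; two-tailed Student's t-test.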

LNCaP [5] = assay: Inhibition of BET bromodomain in human LNCaP cells assessed as suppression of Myc mRNA expression at 5 uM incubated for 48 hrs by SYBR green dye based qRT-PCR analysis; format: cell-based; summary of the method: as §3
LNCaP C4-2B [6] = assay: Antitumor activity against human LNCaP C4-2B cells xenografted in CB17/IcrHSD-Prkdc-SCID mouse assessed as tumor growth inhibition at 50 mg/kg, ip administered 5 times per week for 25 days by caliper analysis; format: functional; conditions: 600 h, time 25 day, read-out: TGI
Summary of the method: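 C4-2B cells xenografted in mice; once tumours reached about 100 mm3, mice were randomized and given vehicle or compound at 50 mg/kg i.p. five times per week for 25 days; tumour volume (mean ± s.e.m.) and body weight tracked.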

22Rv1 [7] = assay: Inhibition of BET bromodomain in human 22Rv1 cells assessed as suppression of AR-V7 protein expression at 1 to 16 uM incubated for 48 hrs by western blot analysis; format: cell-based; conditions: dose 1-16 µM
MV4-11 = assay: Antiproliferative activity against human MV4-11 cells assessed as reduction in cell viability incubated for 120 hrs by cell-titer glo assay; format: functional, cell-based; conditions: MV4-11, 120 h
Hs-578T = assay: Antiproliferative activity against human Hs-578T cells assessed as reduction in cell viability incubated for 72 hrs by cell-titer glo assay; format: functional, cell-based
U2OS = assay: Antiproliferative activity against human U2OS cells assessed as reduction in cell viability incubated for 72 hrs by cell-titer glo assay; format: functional, cell-based
A549 = assay: Antiproliferative activity against human A549 cells assessed as reduction in cell viability incubated for 72 hrs by cell-titer glo assay; format: functional, cell-based; conditions: A549, 72 h
VCaP [8] = assay: Inhibition of BET bromodomain in human VCaP cells assessed as suppression of TMPRSS2 mRNA expression at 5 uM incubated for 48 hrs by SYBR green dye based qRT-PCR analysis; format: cell-based; summary of the method: as §3
LNCaP [9] = assay: Inhibition of BET bromodomain in human LNCaP cells transfected with Luc-tagged PSA and renilla luciferase assessed as reduction in PSA transcriptional activity measured after 24 hrs by dual luciferase reporter gene assay; format: cell-based; conditions: dose 0.4-10 µM
Summary of the method: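 LNCaP cells transfected with a PSA-luc reporter plasmid, then treated with vehicle or compound at 0.4, 2.0 or 10.0 µM; PSA transcriptional activity read by luciferase; mean ± s.e.m., n = 3; two-tailed Student's t-test.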

VCaP [10] = assay: Inhibition of BET bromodomain in human VCaP cells assessed as suppression of PSA mRNA expression at 5 uM incubated for 48 hrs by SYBR green dye based qRT-PCR analysis; format: cell-based; summary of the method: as §3
MCF7 = assay: Antiproliferative activity against human MCF-7 cells assessed as reduction in cell viability incubated for 96 hrs by cell-titer glo assay; format: functional, cell-based; conditions: MCF7, 96 h
DU-145 = assay: Antiproliferative activity against AR-negative human DU-145 cells assessed as reduction in cell viability incubated for 72 hrs by cell-titer glo assay; format: functional, cell-based; conditions: DU-145, 72 h
22Rv1 [11] = assay: Inhibition of BET bromodomain in human 22Rv1 cells assessed as suppression of full-length androgen receptor protein expression at 1 to 16 uM incubated for 48 hrs by western blot analysis; format: cell-based; conditions: dose 1-16 µM
VCaP [12] = assay: Inhibition of BET bromodomain in human VCaP cells assessed as suppression of KLK2 mRNA expression at 5 uM incubated for 48 hrs by SYBR green dye based qRT-PCR analysis; format: cell-based; summary of the method: as §3
HT-29 = assay: Antiproliferative activity against human HT-29 cells assessed as reduction in cell viability incubated for 120 hrs by cell-titer glo assay; format: functional, cell-based; conditions: HT-29, 120 h
PC-3 = assay: Antiproliferative activity against AR-negative human PC-3 cells assessed as reduction in cell viability incubated for 96 hrs by cell-titer glo assay; format: functional, cell-based; conditions: PC-3, 96 h
VCaP [13] = assay: Inhibition of BET bromodomain in human VCaP cells assessed as suppression of ERG mRNA expression at 5 uM incubated for 48 hrs by SYBR green dye based qRT-PCR analysis; format: cell-based; summary of the method: as §3
[14] = Toxicity in CB17/IcrHSD-Prkdc-SCID mouse xenografted with human LNCaP C4-2B cells assessed as effect on body weight at 50 mg/kg, ip administered 5 times per week for 25 days; format: organism-based; conditions: in vivo, 600 h, time 25 day; summary of the method: as §2
LNCaP C4-2B [15] = assay: Inhibition of colony formation in human LNCaP C4-2B cells at 0.5 uM incubated for 14 days by crystal violet staining based assay; format: functional, cell-based; conditions: time 14.0 day
Summary of the method: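 C4-2B cells cultured with vehicle (DMSO) or compound at 0.5, 1.0 or 2.0 μM for 14 days, then colonies stained and counted against vehicle.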

[16] = AUC in Sprague-Dawley rat at 2 mg/kg, iv by LC/MS analysis; format: ADME, organism-based; set-up: dose 2 mg/kg; conditions: in vivo
Summary of the method: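 Sprague-Dawley rats dosed iv at 2 mg/kg (a separate oral arm received 10 mg/kg); plasma exposure parameters derived from the concentration–time profile.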

HeLa = assay: Antiproliferative activity against human HeLa cells assessed as reduction in cell viability incubated for 72 hrs by cell-titer glo assay; format: functional, cell-based

SMILES | inhibition (CWR22R [1]) | Activity [2] | inhibition (CWR22R [3]) | IC50 (HFL1) | inhibition (LNCaP [4]) | inhibition (LNCaP [5]) | inhibition in vivo at 50 mg/kg (LNCaP C4-2B [6]) | inhibition (22Rv1 [7]) | IC50 (MV4-11) | IC50 (Hs-578T) | IC50 (U2OS) | IC50 (A549) | inhibition (VCaP [8]) | inhibition (LNCaP [9]) | inhibition (VCaP [10]) | IC50 (MCF7) | IC50 (DU-145) | inhibition (22Rv1 [11]) | inhibition (VCaP [12]) | IC50 (HT-29) | other results
Cc1noc2ccc(-c3nc4ccc(N5CCOC[C@@H]5C)cc4n3CC3CCCCC3)cc12 | Dose-dependent effect | Non-Toxic | Active | 15900 nM | Active | Active | 51% | Active | 400 nM | 1000 nM | > 5000 nM | 2500 nM | Active | Dose-dependent effect | Active | 1000 nM | > 6000 nM | Active | Active | 400 nM | IC50 (PC-3): > 3000 nM; inhibition (VCaP [13]): Active; Activity [14]: Non-Toxic; inhibition (LNCaP C4-2B [15]): Active; AUC [16]: 881 ng·h/mL; IC50 (HeLa): > 5000 nM
COc1cc2onc(C)c2cc1NS(=O)(=O)c1cc(Br)ccc1OC | Dose-dependent effect | Non-Toxic | Active | 18200 nM | Active | Active | 70% | Active | 400 nM | 1000 nM | > 5000 nM | > 5000 nM | Active | Dose-dependent effect | Active | 1000 nM | > 6000 nM | Active | Active | 400 nM | IC50 (PC-3): > 3000 nM; inhibition (VCaP [13]): Active; Activity [14]: Non-Toxic; inhibition (LNCaP C4-2B [15]): Active; AUC [16]: 1170 ng·h/mL; IC50 (HeLa): > 5000 nM
